Measurements from paper PMC3823002 (Journal of Cellular and Molecular Medicine, 2009).

How the values were obtained:
FGF2 = assay: STD NMR analysis of peptide/FGF2 interaction; format: binding, human; conditions: STD NMR in the presence of 50 μM FGF2, reducing conditions; result in words
How it was run: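 500 MHz STD NMR used 50 µM FGF2 plus 1.9 mM peptide in 30 mM phosphate (95% D2O), 8 mM DTT, 40 mM NaCl, pH 6.8. Saturation lasted 3 s, with a 30 ms T1ρ filter and 192 transients. Off-resonance reference minus saturated spectrum gave STD; the factor is ISTD/I0. A peptide-only control was run. Titrations spanned 1:10–1:100 FGF2:peptide at 280 K.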

endothelial GM7373 cells = assay: GM7373 cell proliferation triggered by different mitogenic stimuli; format: cell-based, bovine
FGF2/FGFR1 interaction = FGF2/FGFR1 interaction (Homo sapiens, UniProt P09038); assay: BIAcore competition: binding of free FGF2 to immobilized sFGFR1; conditions: FGF2 50 nM, sFGFR1(IIIc)/Fc chimera-coated BIAcore sensor chip; for effect on binding of FGF2 to immobilized sFGFR1(IIIc)/Fc chimera: peptide 1.0 μM
Sequence of FGF2/FGFR1 interaction (P09038 134-288): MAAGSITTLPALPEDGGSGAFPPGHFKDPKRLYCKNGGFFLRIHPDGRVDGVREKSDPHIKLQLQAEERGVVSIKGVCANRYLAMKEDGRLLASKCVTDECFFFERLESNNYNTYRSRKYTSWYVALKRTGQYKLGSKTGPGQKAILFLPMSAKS

[1] = test system: VEGF/VEGFR2/KDR interaction; assay: BIAcore competition: binding of free VEGF to immobilized sKDR/Fc chimera; parameters: species or system human; conditions: 45 nM VEGF injected for 4 min., peptide 300 μM; data not shown
How it was run: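 sKDR/Fc (20 µg/ml in 10 mM sodium acetate, pH 5.3) was amine-coupled to an EDC/NHS-activated CM5 chip (~0.06 pmol/mm2), then ethanolamine-neutralized. VEGF (45 nM) was injected for 4 min with or without 300 µM test peptide. Response (RU) was read at end of injection and plotted as percentage of maximal bound analyte.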

[2] = biological target: Fibroblast growth factor-2 (human); assay: SPR

| Molecule | IC50 [2] [µM] | further results |
| --- | --- | --- |
| Ac-ARPCG-NH2 |  | FGF2 binding deduced from STD spectrum (FGF2): absence of STD signals |
| H-ARPCA-NH2 |  | FGF2 binding deduced from STD spectrum (FGF2): absence of STD signals |
| Ac-ARPSA-NH2 |  | FGF2 binding deduced from STD spectrum (FGF2): reduced STD amplification factor; inhibition of GM7373 cell proliferation, any mitogen (endothelial GM7373 cells; FGF2, FGF1, FGF8b, VEGF, EGF, DAG, TPA or 10% FCS, control peptide): No inhibition; effect on binding of FGF2 to immobilized sFGFR1(IIIc)/Fc chimera (FGF2/FGFR1 interaction): No effect |
| Ac-GRPCA-NH2 |  | FGF2 binding deduced from STD spectrum (FGF2): still able to bind FGF2 |
| Ac-ARPCA-NH2 |  | GM7373 cell proliferation triggered by FGF2 (endothelial GM7373 cells; FGF2 0.55 nM, peptide 66 μM, 0.4% FCS, 24 hrs, cell counting, triplicate): inhibits; GM7373 cell proliferation triggered by FGF8b (endothelial GM7373 cells; FGF8b 1.66 nM, peptide 66 μM, 24 hrs, cell counting, triplicate): inhibits; binding of FGF2 to immobilized FGFR1 ID50 (FGF2/FGFR1 interaction): 30 µM; effect on binding of FGF2 to immobilized sFGFR1(IIIc)/Fc chimera (FGF2/FGFR1 interaction): significantly inhibits; binding of VEGF to immobilized sKDR/Fc chimera [1]: did not prevent |
| Ac-ARPCAPGAPAEARL-NH2 [PTX3-(100-113) peptide Ac-…-NH2] | 500 |  |
| Ac-ARPCG-NH2 [Ac-ARPCG-NH2] | 1000 |  |
| Ac-ESLARPCAPGAPAE-NH2 [PTX3-(97-110) peptide Ac-…-NH2] | 300 |  |
| Ac-ARPMA-NH2 [Ac-ARPMA-NH2] | > 3000 |  |
| Ac-APCRA-NH2 [Ac-APCRA-NH2, partially scrambled pentapeptide] | 800 |  |
| Ac-GRPCG-NH2 [Ac-GRPCG-NH2] | > 3000 |  |
| Ac-ALPCA-NH2 [Ac-ALPCA-NH2] | > 3000 |  |
| Ac-GRPCA-NH2 [Ac-GRPCA-NH2] | 80 |  |
| Ac-APGAPAEARL-NH2 [PTX3-(104-113) peptide Ac-…-NH2] | 2000 |  |
| Ac-ARPVA-NH2 [Ac-ARPVA-NH2] | > 3000 |  |
| Ac-ARACA-NH2 [Ac-ARACA-NH2] | > 3000 |  |
| H-ARPCA-NH2 [H-ARPCA-NH2, non-acetylated pentapeptide] | 2000 |  |
| Ac-ESLARPCAPGA-NH2 [PTX3-(97-107) peptide Ac-…-NH2] | 300 |  |
| Ac-PARAC-NH2 [Ac-PARAC-NH2, scrambled pentapeptide] | 1000 |  |
| Ac-ARPSA-NH2 [Ac-ARPSA-NH2] | > 3000 |  |
